Results published in ChEMBL document CHEMBL4689842, “EUbOPEN Chemogenomics Library wave 1” (2021).

Test system: U2OS
Assay: Multiplex assay against U2OS
Type: toxicity, cell-based
Conditions: human
How it was run: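 Cells were classed with CellPathfinder machine-learning gating, first as Hoechst high-intensity objects or normal cells, then (normal cells) as healthy, pyknosed or fragmented nuclei, and finally (pyknosed cells) as mitotic or apoptotic. Staining of live cells at seeding used Hoechst33342, BioTracker Green Microtubule Cytoskeleton Dye, MitoTracker Red and Annexin V Alexa Fluor 680, with imaging on a CQ1 microscope at 37°C and 5% CO2 after compound addition. Tubulin, mitochondrial-mass and membrane-permeability phenotypes are per cents of healthy-nucleus cells.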

[1] = 12 h, 1 µM, compound concentration 1 uM, replicate 1
[2] = 12 h, 1 µM, compound concentration 1 uM, replicate 2
[3] = 12 h, 10 µM, compound concentration 10 uM, replicate 1
[4] = 12 h, 10 µM, compound concentration 10 uM, replicate 2
[5] = 24 h, 1 µM, compound concentration 1 uM, replicate 1
[6] = 24 h, 1 µM, compound concentration 1 uM, replicate 2
[7] = 24 h, 10 µM, compound concentration 10 uM, replicate 1
[8] = 24 h, 10 µM, compound concentration 10 uM, replicate 2
[9] = 48 h, 1 µM, compound concentration 1 uM, replicate 1
[10] = 48 h, 1 µM, compound concentration 1 uM, replicate 2
[11] = 48 h, 10 µM, compound concentration 10 uM, replicate 1
[12] = 48 h, 10 µM, compound concentration 10 uM, replicate 2

Compound: COC(=N)c1nc2ccc3ncnc(Nc4ccc(OC)cc4F)c3c2s1
- Population Apoptotic (%) [1]: 36%
- Population Fragmented Nuclei (%) [1]: 9%
- Population Healthy Nuclei (%) [1]: 78%
- Population Hoechst High Intensity Objects (%) [1]: 8%
- Population Membrane Permeable-Phenotype (%) [1]: 17%
- Population Mitochondria Different-Phenotype (%) [1]: 25%
- Population Mitotic Cells (%) [1]: 63%
- Population Normal (%) [1]: 91%
- Population Pyknosed Nuclei (%) [1]: 12%
- Population Tubulin-Different-Phenotype (%) [1]: 27%
- Total Cell Count [1]: 162
- Population Apoptotic (%) [2]: 23%
- Population Fragmented Nuclei (%) [2]: 10%
- Population Healthy Nuclei (%) [2]: 75%
- Population Hoechst High Intensity Objects (%) [2]: 6%
- Population Membrane Permeable-Phenotype (%) [2]: 16%
- Population Mitochondria Different-Phenotype (%) [2]: 30%
- Population Mitotic Cells (%) [2]: 76%
- Population Normal (%) [2]: 93%
- Population Pyknosed Nuclei (%) [2]: 13%
- Population Tubulin-Different-Phenotype (%) [2]: 33%
- Total Cell Count [2]: 110
- Population Apoptotic (%) [3]: 37%
- Population Fragmented Nuclei (%) [3]: 2%
- Population Healthy Nuclei (%) [3]: 92%
- Population Hoechst High Intensity Objects (%) [3]: 1%
- Population Membrane Permeable-Phenotype (%) [3]: 10%
- Population Mitochondria Different-Phenotype (%) [3]: 19%
- Population Mitotic Cells (%) [3]: 62%
- Population Normal (%) [3]: 98%
- Population Pyknosed Nuclei (%) [3]: 5%
- Population Tubulin-Different-Phenotype (%) [3]: 25%
- Total Cell Count [3]: 190
- Population Fragmented Nuclei (%) [4]: 13%
- Population Healthy Nuclei (%) [4]: 77%
- Population Hoechst High Intensity Objects (%) [4]: 13%
- Population Membrane Permeable-Phenotype (%) [4]: 8%
- Population Mitochondria Different-Phenotype (%) [4]: 24%
- Population Normal (%) [4]: 86%
- Population Pyknosed Nuclei (%) [4]: 8%
- Population Tubulin-Different-Phenotype (%) [4]: 32%
- Total Cell Count [4]: 179
- Population Apoptotic (%) [5]: 28%
- Population Fragmented Nuclei (%) [5]: 5%
- Population Healthy Nuclei (%) [5]: 82%
- Population Hoechst High Intensity Objects (%) [5]: 5%
- Population Membrane Permeable-Phenotype (%) [5]: 17%
- Population Mitochondria Different-Phenotype (%) [5]: 22%
- Population Mitotic Cells (%) [5]: 71%
- Population Normal (%) [5]: 94%
- Population Pyknosed Nuclei (%) [5]: 12%
- Population Tubulin-Different-Phenotype (%) [5]: 44%
- Total Cell Count [5]: 219
- Population Apoptotic (%) [6]: 44%
- Population Fragmented Nuclei (%) [6]: 9%
- Population Hoechst High Intensity Objects (%) [6]: 8%
- Population Membrane Permeable-Phenotype (%) [6]: 12%
- Population Mitochondria Different-Phenotype (%) [6]: 27%
- Population Mitotic Cells (%) [6]: 55%
- Population Normal (%) [6]: 91%
- Population Pyknosed Nuclei (%) [6]: 7%
- Population Tubulin-Different-Phenotype (%) [6]: 39%
- Total Cell Count [6]: 118
- Population Fragmented Nuclei (%) [7]: 1%
- Population Healthy Nuclei (%) [7]: 96%
- Population Hoechst High Intensity Objects (%) [7]: 1%
- Population Membrane Permeable-Phenotype (%) [7]: 7%
- Population Mitochondria Different-Phenotype (%) [7]: 16%
- Population Normal (%) [7]: 98%
- Population Pyknosed Nuclei (%) [7]: 1%
- Population Tubulin-Different-Phenotype (%) [7]: 28%
- Total Cell Count [7]: 264
- Population Apoptotic (%) [8]: 75%
- Population Fragmented Nuclei (%) [8]: 11%
- Population Healthy Nuclei (%) [8]: 85%
- Population Hoechst High Intensity Objects (%) [8]: 7%
- Population Membrane Permeable-Phenotype (%) [8]: 10%
- Population Mitochondria Different-Phenotype (%) [8]: 34%
- Population Mitotic Cells (%) [8]: 25%
- Population Normal (%) [8]: 92%
- Population Pyknosed Nuclei (%) [8]: 3%
- Population Tubulin-Different-Phenotype (%) [8]: 32%
- Total Cell Count [8]: 222

Compound: O=C(Nc1ccc(-n2nc(-c3cccnc3)cc2C(F)(F)F)cn1)c1ccc(-c2ccccc2)c(F)c1 [BI 2049]
- Population Apoptotic (%) [1]: 63%
- Population Fragmented Nuclei (%) [1]: 12%
- Population Healthy Nuclei (%) [1]: 74%
- Population Hoechst High Intensity Objects (%) [1]: 12%
- Population Membrane Permeable-Phenotype (%) [1]: 6%
- Population Mitochondria Different-Phenotype (%) [1]: 10%
- Population Mitotic Cells (%) [1]: 36%
- Population Normal (%) [1]: 87%
- Population Pyknosed Nuclei (%) [1]: 12%
- Population Tubulin-Different-Phenotype (%) [1]: 12%
- Total Cell Count [1]: 99
- Population Apoptotic (%) [2]: 50%
- Population Fragmented Nuclei (%) [2]: 4%
- Population Healthy Nuclei (%) [2]: 85%
- Population Hoechst High Intensity Objects (%) [2]: 8%
- Population Membrane Permeable-Phenotype (%) [2]: 3%
- Population Mitochondria Different-Phenotype (%) [2]: 7%
- Population Mitotic Cells (%) [2]: 50%
- Population Normal (%) [2]: 91%
- Population Pyknosed Nuclei (%) [2]: 9%
- Population Tubulin-Different-Phenotype (%) [2]: 44%
- Total Cell Count [2]: 69
- Population Apoptotic (%) [3]: 30%
- Population Fragmented Nuclei (%) [3]: 13%
- Population Healthy Nuclei (%) [3]: 69%
- Population Hoechst High Intensity Objects (%) [3]: 9%
- Population Membrane Permeable-Phenotype (%) [3]: 6%
- Population Mitochondria Different-Phenotype (%) [3]: 24%
- Population Mitotic Cells (%) [3]: 70%
- Population Normal (%) [3]: 90%
- Population Pyknosed Nuclei (%) [3]: 17%
- Population Tubulin-Different-Phenotype (%) [3]: 35%
- Total Cell Count [3]: 129
- Population Apoptotic (%) [4]: 0%
- Population Fragmented Nuclei (%) [4]: 18%
- Population Healthy Nuclei (%) [4]: 81%
- Population Hoechst High Intensity Objects (%) [4]: 6%
- Population Membrane Permeable-Phenotype (%) [4]: 4%
- Population Mitochondria Different-Phenotype (%) [4]: 12%
- Population Mitotic Cells (%) [4]: 0%
- Population Normal (%) [4]: 93%
- Population Pyknosed Nuclei (%) [4]: 0%
- Population Tubulin-Different-Phenotype (%) [4]: 8%
- Total Cell Count [4]: 65
- Population Apoptotic (%) [5]: 60%
- Population Fragmented Nuclei (%) [5]: 8%
- Population Healthy Nuclei (%) [5]: 79%
- Population Hoechst High Intensity Objects (%) [5]: 5%
- Population Membrane Permeable-Phenotype (%) [5]: 3%
- Population Mitochondria Different-Phenotype (%) [5]: 6%
- Population Mitotic Cells (%) [5]: 40%
- Population Normal (%) [5]: 94%
- Population Pyknosed Nuclei (%) [5]: 11%
- Population Tubulin-Different-Phenotype (%) [5]: 13%
- Total Cell Count [5]: 136
- Population Apoptotic (%) [6]: 25%
- Population Fragmented Nuclei (%) [6]: 7%
- Population Healthy Nuclei (%) [6]: 83%
- Population Hoechst High Intensity Objects (%) [6]: 7%
- Population Membrane Permeable-Phenotype (%) [6]: 4%
- Population Mitochondria Different-Phenotype (%) [6]: 9%
- Population Mitotic Cells (%) [6]: 75%
- Population Normal (%) [6]: 92%
- Population Pyknosed Nuclei (%) [6]: 8%
- Population Tubulin-Different-Phenotype (%) [6]: 37%
- Total Cell Count [6]: 96
- Population Apoptotic (%) [7]: 34%
- Population Fragmented Nuclei (%) [7]: 10%
- Population Healthy Nuclei (%) [7]: 71%
- Population Hoechst High Intensity Objects (%) [7]: 5%
- Population Membrane Permeable-Phenotype (%) [7]: 6%
- Population Mitochondria Different-Phenotype (%) [7]: 21%
- Population Mitotic Cells (%) [7]: 65%
- Population Normal (%) [7]: 94%
- Population Pyknosed Nuclei (%) [7]: 18%
- Population Tubulin-Different-Phenotype (%) [7]: 19%
- Total Cell Count [7]: 135
- Population Apoptotic (%) [8]: 0%
- Population Fragmented Nuclei (%) [8]: 11%
- Population Healthy Nuclei (%) [8]: 84%
- Population Hoechst High Intensity Objects (%) [8]: 3%
- Population Membrane Permeable-Phenotype (%) [8]: 4%
- Population Mitochondria Different-Phenotype (%) [8]: 13%
- Population Mitotic Cells (%) [8]: 100%
- Population Normal (%) [8]: 96%
- Population Pyknosed Nuclei (%) [8]: 3%
- Population Tubulin-Different-Phenotype (%) [8]: 10%
- Total Cell Count [8]: 82
- Population Apoptotic (%) [9]: 33%
- Population Fragmented Nuclei (%) [9]: 9%
- Population Healthy Nuclei (%) [9]: 82%
- Population Hoechst High Intensity Objects (%) [9]: 5%
- Population Mitochondria Different-Phenotype (%) [9]: 12%
- Population Mitotic Cells (%) [9]: 66%
- Population Normal (%) [9]: 94%
- Population Pyknosed Nuclei (%) [9]: 7%
- Population Tubulin-Different-Phenotype (%) [9]: 10%
- Total Cell Count [9]: 200
- Population Apoptotic (%) [10]: 22%
- Population Fragmented Nuclei (%) [10]: 2%
- Population Healthy Nuclei (%) [10]: 91%
- Population Hoechst High Intensity Objects (%) [10]: 3%
- Population Membrane Permeable-Phenotype (%) [10]: 1%
- Population Mitochondria Different-Phenotype (%) [10]: 10%
- Population Mitotic Cells (%) [10]: 77%
- Population Normal (%) [10]: 96%
- Population Pyknosed Nuclei (%) [10]: 6%
- Population Tubulin-Different-Phenotype (%) [10]: 41%
- Total Cell Count [10]: 146
- Population Apoptotic (%) [11]: 63%
- Population Fragmented Nuclei (%) [11]: 8%
- Population Healthy Nuclei (%) [11]: 74%
- Population Hoechst High Intensity Objects (%) [11]: 3%
- Population Membrane Permeable-Phenotype (%) [11]: 7%
- Population Mitochondria Different-Phenotype (%) [11]: 13%
- Population Mitotic Cells (%) [11]: 36%
- Population Normal (%) [11]: 96%
- Population Pyknosed Nuclei (%) [11]: 17%
- Population Tubulin-Different-Phenotype (%) [11]: 11%
- Total Cell Count [11]: 181
- Population Apoptotic (%) [12]: 11%
- Population Fragmented Nuclei (%) [12]: 7%
- Population Healthy Nuclei (%) [12]: 85%
- Population Hoechst High Intensity Objects (%) [12]: 2%
- Population Membrane Permeable-Phenotype (%) [12]: 3%
- Population Mitochondria Different-Phenotype (%) [12]: 11%
- Population Mitotic Cells (%) [12]: 88%
- Population Normal (%) [12]: 97%
- Population Pyknosed Nuclei (%) [12]: 7%
- Population Tubulin-Different-Phenotype (%) [12]: 6%
- Total Cell Count [12]: 128
